≈ marks a conversion by molar mass, not a printed value. Numbered stars: 1 amine (or outer) side, 2 acyl side, 3 side chain; on linkers, the order of the positions; unused ones are H or OH. Bridge positions count the residues as written; N and C are the ends. Square brackets hold non-standard residues; d marks the D form. Peptide text beside a SMILES is read from it. * marks the point of attachment. hTyr(3S-OH,4S-OH,3'-OSO3H) = N[C@H](C(=O)O)[C@H](O)[C@@H](O)c1ccc(O)c(OS(=O)(=O)O)c1; Orn(4R-OH,5R-OH) = O=C([C@H](C[C@@H](O)[C@@H](O)N[*:3])N[*:1])[*:2]; Pro(3S-OH,4S-Me) = C[C@H]1CN[C@H](C(=O)O)[C@H]1O; X1 = CCCCCOc1ccc(-c2cc(-c3ccc(C(=O)*)cc3)no2)cc1; Gln(3R-OH) = NC(=O)C[C@@H](O)[C@H](N)C(=O)O; Hyp = O=C(O)[C@@H]1C[C@@H](O)CN1
Columns and labels:
Format in all cases: functional
[1] = tested on: Escherichia coli; test: Antimicrobial activity against Escherichia coli assessed as reduction in bacterial growth incubated for 48 hrs by microbroth dilution method
Summary of the method: (§1)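 Panel assay run per a previously reported protocol. Amphotericin B, micafungin, hygromycin B and kanamycin served as control agents across the organism panel.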

[2] = tested on: Staphylococcus aureus; test: Antimicrobial activity against Staphylococcus aureus assessed as reduction in bacterial growth incubated for 48 hrs by microbroth dilution method; summary of the method: as §1
[3] = tested on: Bacillus subtilis; test: Antimicrobial activity against Bacillus subtilis assessed as reduction in bacterial growth incubated for 48 hrs by microbroth dilution method; summary of the method: as §1
[4] = tested on: Micrococcus luteus; test: Antimicrobial activity against Micrococcus luteus assessed as reduction in bacterial growth incubated for 48 hrs by microbroth dilution method; summary of the method: as §1
[5] = tested on: Aspergillus niger; test: Antimicrobial activity against Aspergillus niger IFM62678 assessed as reduction in […] growth incubated for 48 hrs by microbroth dilution method; details: IFM62678, 48 h; summary of the method: as §1
[6] = tested on: Trichophyton mentagrophytes; test: Antimicrobial activity against Trichophyton mentagrophytes IFM62679 assessed as reduction in […] growth incubated for 48 hrs by microbroth dilution method; details: IFM62679, 48 h; summary of the method: as §1
[7] = tested on: Candida albicans; test: Antimicrobial activity against Candida albicans IFM62680 assessed as reduction in […] growth incubated for 48 hrs by microbroth dilution method; details: IFM62680, 48 h

Compound	MIC [1] [mg/L]	MIC [2] [mg/L]	MIC [3] [mg/L]	MIC [4] [mg/L]	IC50 [5] [mg/L]	IC50 [6] [mg/L]	IC50 [7] [mg/L]
NC[C@H]1O[C@H](O[C@H]2[C@H](O)[C@@H](O[C@H]3O[C@H](CO)[C@@H](O)[C@H](N)[C@H]3O)[C@H](N)C[C@@H]2N)[C@H](O)[C@@H](O)[C@@H]1O [KANAMYCIN]	< 0.1	< 0.1	< 0.1	1 (≈ 2.06 µM)	31.3 (≈ 64.6 µM)	7.8 (≈ 16.1 µM)	> 62.5
CCCCCOc1ccc(-c2cc(-c3ccc(C(=O)N[C@H]4C[C@@H](O)[C@@H](O)NC(=O)[C@@H]5[C@@H](O)[C@@H](C)CN5C(=O)[C@H]([C@H](O)CC(N)=O)NC(=O)[C@H]([C@H](O)[C@@H](O)c5ccc(O)c(OS(=O)(=O)O)c5)NC(=O)[C@@H]5C[C@@H](O)CN5C(=O)[C@H]([C@@H](C)O)NC4=O)cc3)no2)cc1 [MICAFUNGIN] (X1-[Orn(4R-OH,5R-OH)]T[Hyp][hTyr(3S-OH,4S-OH,3'-OSO3H)][Gln(3R-OH)][Pro(3S-OH,4S-Me)]; lactam 1-C)	> 62.5	0.5 (≈ 0.394 µM)	0.5 (≈ 0.394 µM)	7.8 (≈ 6.14 µM)	< 0.1	< 0.1	< 0.1
C[C@@H]1[C@H](O)[C@@H](C)/C=C/C=C/C=C/C=C/C=C/C=C/C=C/[C@H](O[C@@H]2O[C@H](C)[C@@H](O)[C@H](N)[C@@H]2O)C[C@@H]2O[C@](O)(C[C@@H](O)C[C@@H](O)[C@H](O)CC[C@@H](O)C[C@@H](O)CC(=O)O[C@H]1C)C[C@H](O)[C@H]2C(=O)O [AMPHOTERICIN B]	> 31.2	> 31.2	> 31.2	> 31.2	1.8 (≈ 1.95 µM)	3.9 (≈ 4.22 µM)	1 (≈ 1.08 µM)
CC(C)=CC[C@@H]1C[C@@]2(CC=C(C)C)C(=O)C3(CC=C(C)C)C[C@]1(C)[C@]2(O)/C(=C(/O)c1ccccc1)C3=O	8 (≈ 15.9 µM)	16 (≈ 31.8 µM)	16 (≈ 31.8 µM)	32 (≈ 63.7 µM)	16 (≈ 31.8 µM)	8 (≈ 15.9 µM)	32 (≈ 63.7 µM)
CC(C)=CC[C@]12C[C@H]3C[C@@H](C(C)(C)OO)OO[C@]3(C)C[C@](CC=C(C)C)(C1=O)C(O)=C(C(=O)c1ccccc1)C2=O	–	–	–	–	–	–	8 (≈ 14.1 µM)
CN[C@H]1C[C@@H](N)[C@H](O)[C@@H](O[C@@H]2O[C@H](CO)[C@H](O)[C@H]3O[C@@]4(O[C@H]23)O[C@H]([C@H](N)CO)[C@H](O)[C@H](O)[C@H]4O)[C@@H]1O	2 (≈ 3.79 µM)	0.5 (≈ 0.948 µM)	2 (≈ 3.79 µM)	1 (≈ 1.9 µM)	1 (≈ 1.9 µM)	1 (≈ 1.9 µM)	3.9 (≈ 7.39 µM)

Reference: ChEMBL document CHEMBL3421626, “Prenylated benzophenones from Triadenum japonicum” (2015)
